Rows were chosen to be rich in hits. Some 2.5% of all compounds tested hit in one or more screens of this group.
SENP8 block-1 = blocks human SENP8 cleavage of Nedd8 substrate; Q96LD8; recombinant SENP8, Nedd8 substrate fluorescence; inhibition, % at 20 µM; 360,000 compounds, 0.64% hits; AID 602440; in the data active means inhibition mostly above about 40%, no sharp cut-off; inactive means mostly below about 27%
Target sequence (Q96LD8 whole entry, looked up): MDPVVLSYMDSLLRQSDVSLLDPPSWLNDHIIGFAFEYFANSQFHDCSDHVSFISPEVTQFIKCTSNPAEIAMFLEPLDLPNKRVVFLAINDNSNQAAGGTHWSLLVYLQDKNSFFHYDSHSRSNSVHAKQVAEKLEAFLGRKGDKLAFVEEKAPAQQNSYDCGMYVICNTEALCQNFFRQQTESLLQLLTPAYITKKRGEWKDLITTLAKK
SENP6 block = SENP6 protease inhibition | Recombinant SENP6 catalytic domain, aminoluciferin luminescence | inhibition, % at 10 µM | 330,000 compounds, 1.8% hits | AID 2599;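 active means inhibition above about 50% at the single tested dose, limit read from the data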
SENP1 inh = SENP1 (human) catalytic domain inhibition; Q9P0U3; recombinant SENP1 catalytic domain, CyPet-SUMO1-YPet FRET cleavage; inhibition, % at 10 µM; 360,000 compounds, 0.21% hits;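 active means inhibition at least 30% at 10 µM, raw YFP signal under a set limit, fluorescence ratio 0.5 to 1.5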
Target sequence (Q9P0U3 419-644 limits assumed): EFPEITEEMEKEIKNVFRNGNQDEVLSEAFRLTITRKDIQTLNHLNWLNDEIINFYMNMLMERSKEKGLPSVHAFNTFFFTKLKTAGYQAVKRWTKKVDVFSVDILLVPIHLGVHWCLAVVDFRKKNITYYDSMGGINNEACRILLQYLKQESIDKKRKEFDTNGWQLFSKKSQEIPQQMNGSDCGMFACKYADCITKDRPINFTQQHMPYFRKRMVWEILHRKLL
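Material: hSENP1 catalytic domain, recombinant; medium: Tris pH 8 with BME, BSA, NP40 and catalase; compound: single concentration of 10 µM compound, 0.5% DMSO final; technique: FRET read of cyan and yellow fluorescence; timing: 50 min enzyme reaction, room temperature, light-protected; reagent: SFCypet-SUMO1-SFYpet substrate at 25 nM; control set: no-enzyme low, enzyme-DMSO high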
SENP8 block-2 = blocks the human protease SENP8 | Q96LD8 | purified SENP8, Z-RLRGG-aminoluciferin cleavage, luminescence | inhibition, % at 10 µM | 330,000 compounds, 1.2% hits; in the data active means inhibition above about 50%
SENP7 block = SENP7 protease inhibition | 330,000 compounds, 1.5% hits | AID 434973 | recombinant SENP7, Z-RLRGG-aminoluciferin luminescence, 40 min | inhibition, % at 5 µM | Q9BQF6;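 active means inhibition above about 50% at the single test dose, limit read from the data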
SENP8 confirm = human SENP8 inhibition, confirmed; shares compounds with SENP7 block; Recombinant SENP8, Z-RLRGG-aminoluciferin luminescence, 60 min; 6,200 compounds, 40% hits; inhibition, % at 12.5 µM;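 active means mean inhibition across replicates above about 50%, limit read from the data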
SENP6 conf = human SENP6 inhibition, confirmed; shares compounds with SENP7 block; recombinant SENP6, Z-RLRGG-aminoluciferin luminescence; inhibition, % at 12.5 µM; 6,200 compounds, 58% hits; AID 488915
SENP7 confirm = human SENP7 inhibition, confirmed | shares compounds with SENP7 block | recombinant SENP7, Z-RLRGG-aminoluciferin luminescence, 40 min | inhibition, % at 12.5 µM | 6,200 compounds, 69% hits | AID 488917
Casp3 SENP sel = caspase-3 inhibition (SENP selectivity assay); shares compounds with SENP7 block; 6,200 compounds, 60% hits; purified caspase-3, Z-DEVD-aminoluciferin luminescence, 60 min; AID 488918; inhibition, % at 12.5 µM;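 active means mean inhibition above about 50%, limit read from the data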
Target sequence (P42574 28-227 limits assumed): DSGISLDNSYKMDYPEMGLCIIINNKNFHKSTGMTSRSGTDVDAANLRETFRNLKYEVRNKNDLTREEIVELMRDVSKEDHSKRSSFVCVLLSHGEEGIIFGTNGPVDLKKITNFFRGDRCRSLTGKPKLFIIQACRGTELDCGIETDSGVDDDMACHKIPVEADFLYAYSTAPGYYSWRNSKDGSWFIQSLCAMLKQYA
Luc interf = interferes with luciferase luminescence in SENP counter-screen; Pre-incubated SENP8/Z-RLRGG-aminoluciferin, luciferase luminescence interference; shares compounds with SENP7 block; 6,200 compounds, 39% hits; AID 488919; inhibition, % at 12.5 µM;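 active means mean inhibition above about 50% when retested at one dose, limit read from the data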
Each line names hits and unclear results; the compound was inactive in the other large screens (follow-up assays come after a bar, where shown).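 How the source made its calls, unless noted: active means mean inhibition above about 50% in the one-dose retest (limit read from the data); inactive means the rest.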

COc1cc(OC)cc(C(=O)Nc2ccc3nc4n(c(=O)c3c2)CCCCC4)c1	SENP6 block 81, SENP8 block-2 80, SENP7 block 83 | SENP8 confirm 87 | SENP6 conf 86 | SENP7 confirm 98 | Casp3 SENP sel 88 | Luc interf 55
O=C(CC1Nc2ccccc2NC1=O)Nc1cc(Cl)cc(Cl)c1 (centres undefined)	none
c1ccc(N=Nc2ccc3cccccc2-3)cc1	SENP6 block 54.1, SENP7 block 67.7 | SENP8 confirm 56.4 | SENP6 conf 68.3 | SENP7 confirm 86.4 | Casp3 SENP sel inactive | Luc interf inactive
COc1c(OC(C)=O)ccc(/C=C/c2ccc3ccccc3n2)c1[N+](=O)[O-]	SENP6 block 94, SENP8 block-2 89, SENP7 block 91 | SENP8 confirm 86 | SENP6 conf 97 | SENP7 confirm 99 | Casp3 SENP sel 84 | Luc interf inactive
CC(=O)c1ccc(COC(=O)c2cc3ccccc3oc2=O)cc1	none
CN(CCOc1ccccc1)C(=O)c1ccc2c(c1)OCO2	none
CCC(=O)Nc1cccc(NC(=O)CSc2nc3c(c(=O)n(C)c(=O)n3C)n2C)c1	none
Cc1ccc(NC(=O)c2cc(C)n(-c3ccccc3)c2C)cc1	SENP6 block 86, SENP8 block-2 67, SENP7 block 72 | SENP8 confirm 86 | SENP6 conf 85 | SENP7 confirm 97 | Casp3 SENP sel 73 | Luc interf inactive
CC1=NN(C(N)=S)C(=O)C1N=Nc1ccccc1Cl (centres undefined)	SENP8 block-1 42, SENP6 block 89, SENP8 block-2 83, SENP7 block 53 | SENP8 confirm inactive | SENP6 conf 90 | SENP7 confirm 98 | Casp3 SENP sel 82 | Luc interf inactive
CN(C(=O)c1ccccc1)c1nc2ccccc2s1	SENP6 block 71 | SENP8 confirm inactive | SENP6 conf 51 | SENP7 confirm 71 | Casp3 SENP sel inactive | Luc interf inactive
O=C(O)c1ccc(/C=N/Nc2ccc(S(=O)(=O)N3CCCC3)cc2[N+](=O)[O-])cc1	none
CCOc1ccc(NC(=O)c2nsc(Cl)c2Cl)cc1	none
Clc1c(CSc2nc3ccccc3o2)nc2sccn12	none
Oc1ccccc1C1=Nc2nc3ccccc3n2C(c2ccccc2)C1 (centres undefined)	SENP6 block 79, SENP8 block-2 59, SENP7 block 71 | SENP8 confirm inactive | SENP6 conf inactive | SENP7 confirm inactive | Casp3 SENP sel inactive | Luc interf inactive
Cc1ccsc1C(=O)Nc1ccc(OCc2ccccc2)cc1	SENP6 block 91.3, SENP8 block-2 87.5, SENP7 block 98.4 | SENP8 confirm inactive | SENP6 conf 83.7 | SENP7 confirm 100.9 | Casp3 SENP sel 94.8 | Luc interf inactive
CN=c1scc(-c2ccccc2F)n1/N=C/c1ccc[nH]1	SENP8 block-2 91 | SENP8 confirm 98 | SENP6 conf 100 | SENP7 confirm 103 | Casp3 SENP sel 96 | Luc interf 97
Cc1cc(N/C=C/C(=O)c2ccc(Br)cc2)no1	none
Cc1ccc(C2=C/C(=C/c3cccs3)C(=O)O2)cc1	SENP6 block 74.2, SENP7 block 70.8 | SENP8 confirm inactive | SENP6 conf inactive | SENP7 confirm inactive | Casp3 SENP sel inactive | Luc interf inactive
Cc1nc(-c2coc3cc(O)c(C)cc3c2=O)cs1	SENP6 block 93, SENP8 block-2 94, SENP7 block 98 | SENP8 confirm 84 | SENP6 conf 98 | SENP7 confirm 102 | Casp3 SENP sel 96 | Luc interf inactive
O=C(Nc1cccc(F)c1)Nc1ccccn1	SENP6 block 58 | SENP8 confirm inactive | SENP6 conf inactive | SENP7 confirm 75 | Casp3 SENP sel 54 | Luc interf inactive
O=C(O)c1ccccc1-c1ccccc1C(=O)Nc1nc2ccccc2s1	none
N/C(=N\OC(=O)c1ccc([N+](=O)[O-])cc1Cl)c1ccccn1	SENP6 block 96, SENP8 block-2 91, SENP7 block 95 | SENP8 confirm 82 | SENP6 conf 96 | SENP7 confirm 102 | Casp3 SENP sel 97 | Luc interf inactive
CCc1nc(N2CCN(CC(=O)NCC3CCCO3)CC2)c(C#N)c2c1COC(C)(C)C2 (centres undefined)	none
COC(=O)c1ccc(OC(=O)/C=C/c2ccco2)cc1	SENP6 block 83, SENP8 block-2 78, SENP7 block 77 | SENP8 confirm 84 | SENP6 conf 86 | SENP7 confirm 73 | Casp3 SENP sel 74 | Luc interf inactive
CCOC(=O)Nc1nc2ccccc2s1	none
NC(N)=NC(N)=Nc1cccc2ccccc12	SENP6 block 61, SENP7 block 66 | SENP8 confirm inactive | SENP6 conf inactive | SENP7 confirm inactive | Casp3 SENP sel inactive | Luc interf inactive
CN(CC1COc2ccccc2O1)C(=O)c1cccc(S(=O)(=O)N2CCCC2)c1 (centres undefined)	none
Cc1cc(N2CCCCC2)n2ncc(-c3ccccc3)c2n1	SENP6 block 50, SENP7 block 53 | SENP8 confirm inactive | SENP6 conf inactive | SENP7 confirm 75 | Casp3 SENP sel inactive | Luc interf inactive
Cn1c(/C=C/c2ccccc2[N+](=O)[O-])nc2ccccc2c1=O	none
C/C(=N\Nc1cccc2cccnc12)c1ccccc1O	SENP6 block 82.2, SENP8 block-2 77.0, SENP7 block 88.1 | SENP8 confirm inactive | SENP6 conf inactive | SENP7 confirm inactive | Casp3 SENP sel inactive | Luc interf inactive
CC(=O)c1ccccc1NC(=O)CSc1nnc2ccccn12	none (no result: SENP8 block-1, SENP1 inh)
COc1ccc(/C=N/NS(=O)(=O)c2ccc(C)cc2)cc1OC(=O)c1ccccc1	none
O=C(Nc1ccccc1)Nc1ccc2c(c1)CCC2	SENP6 block 84, SENP8 block-2 62, SENP7 block 80 | SENP8 confirm inactive | SENP6 conf 57 | SENP7 confirm 91 | Casp3 SENP sel 60 | Luc interf 81
c1ccc(-c2noc(-c3ccco3)n2)nc1	SENP6 block 74, SENP7 block 73 | SENP8 confirm 65 | SENP6 conf 68 | SENP7 confirm 92 | Casp3 SENP sel 92 | Luc interf 70
CC12OC1C1(O)CCCC1=CC2=O (centres undefined)	none (no result: SENP8 block-1, SENP1 inh)

Screening results (PubChem BioAssay)
